Test results from ChEMBL document CHEMBL1133128, “Hepatitis C viral IRES inhibition by phenazine and phenazine-like molecules” (Bioorg Med Chem Lett, 2000).
≈ marks a conversion by molar mass, not a printed value.

What was measured:
Huh-7 [1] = assay: Anti-Hepatitis C Viral IRES activity of compound by measured as Fluci signal in HC40 cells; format: functional, cell-based; details: Homo sapiens
Procedure, shortened: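 Huh7-derived HC40 line expressing CAT-IRES-Fluci under a CMV promoter, so luciferase reports IRES-dependent translation. Cells seeded at 1.5×10^4/well 24 h before dosing. Compounds added at various concentrations in 0.2% DMSO final and incubated 24 h at 37 °C. Cells washed twice in PBS, lysed 10 min in the dark in luciferin lysis buffer, then luciferase read.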

[2] = Ratio of inhibitory concentration against Hepatitis C Viral IRES in HC40 cells to that of HCF cells was determined; format: functional
Procedure, shortened: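 Ratio of the HC40 value to the HCF value. HCF cells are pooled Huh-7 stably transfected with CMV-Fluci (CMV control, no IRES control). Both lines seeded at 1.5×10^4/well 24 h ahead, dosed at various concentrations in 0.2% DMSO final for 24 h at 37 °C, washed twice in PBS, lysed in luciferin buffer for 10 min in the dark, and luciferase read.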

Huh-7 [3] = assay: Cytotoxic concentration of compound HC40 cells determined by using MTT assay; format: functional; details: Homo sapiens

SMILES | IC50 (Huh-7 [1]) [µg/mL] | Ratio [2] | CC50 (Huh-7 [3]) [µg/mL]
Nc1cc2nc3ccccc3nc2cc1N | 4.03 (≈ 19.2 µM) | 2.5 | > 10
Nc1ccc2c(c1)Oc1ncccc1C(=O)N2 | > 10 | – | > 10
CN(C)c1ccc(Nc2ccc(N(C)C)cc2)cc1 | 2.19 (≈ 8.58 µM) | 0.8 | 2.3 (≈ 9.01 µM)
CN(C)c1ccc(C(=O)c2ccc(N(C)C)cc2)cc1 [MICHLER'S KETONE] | > 10 | – | –
Nc1ccc2c(c1)NC(=O)c1cc(N)cnc1O2 | > 10 | – | > 10
Nc1ccc2[nH]c3ccc(N)cc3c2c1 | > 10 | – | > 10
Nc1ccc(Nc2ccc(N)cc2)cc1 | > 10 | – | –

Now from value to compound, other results behind:

IC50 (Huh-7 [1]) [µg/mL] | SMILES | Ratio [2] | CC50 (Huh-7 [3]) [µg/mL]
0.02 (≈ 0.0793 µM) | Cc1cc2nc3ccc(N(C)C)cc3nc2cc1N | 10 | > 10
> 10 | Cc1cc2nc3ccc(N(C)C)cc3nc2cc1I | – | > 10
1 (≈ 2.79 µM) | Cc1cc2c(cc1N)N(c1ccccc1C)c1cc(N(C)C)c(C)cc1N2 | 1 | > 10
3.74 (≈ 16.6 µM) | Cc1cc2nc3ccc(O)cc3nc2cc1N | >2.7 | > 10
> 10 | CN(C)c1ccc2c(c1)Sc1cc(N(C)C)ccc1N2C(=O)c1ccccc1 | – | > 10
1 | CCN(CC)c1ccc2[o+]c3cc(C)c(N)cc3nc2c1.[Cl-] | 3 | < 1
2.86 | CC(=O)[O-].Nc1ccc2nc3ccc(N)cc3[s+]c2c1 [THIONIN ACETATE] | 1.7 | 4.67
